The text below walks through data of ChEMBL document CHEMBL5674884, “Ezh2 inhibition in Kras-driven lung cancer amplifies inflammation and associated vulnerabilities” (J Exp Med, 2018).

The structures appear in SMILES notation. Activity calls are given as the source filed them. The calls are words filed in the database; no cut-off is given here.

Assay [1] relates to NSCLC. As to the kind of experiment: Antitumor activity in KrasG12D/+ harbouring mouse NSCLC cells xenografted in BALB/c nude mouse assessed as reduced tumor progression. It is filed as functional. To be noted: dose 50.0 mg/kg, route iv.
The test system of assay [2] is NSCLC. As to the kind of experiment: Antitumor activity against KrasG12D/+ expressing mouse NSCLC cells xenografted in BALB/c nude mouse assessed as increase in survival rate at 50 mg/kg, iv in the presence of BTZ/NM. It is filed as functional, organism-based. The essentials: (§1)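 Nude mice with tail-vein Kras G12D/+;Trp53-/- grafts dosed daily with GSK126 or vehicle from day 4 (n = 7/6). BTZ and NM then given on alternating days from day 19: BTZ 0.8 mg/kg on day one, 0.2 mg/kg plus NM 5 mg/kg on day two. Luciferase imaging analyzed by two-way ANOVA; survival recorded to humane endpoint.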

In assay [3] the target is Histone-lysine N-methyltransferase EZH2 (Homo sapiens) (UniProt Q15910). The assay can be described thus: Inhibition of Ezh2 in human A549 cells assessed as p65 phosphorylation by Immunoblot analysis. It is filed as cell-based. An outline of the steps:
(§2)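 A549, H1944 and H2122 cells treated continuously 5 d with GSK126 or vehicle, then replated at low confluence. Whole-cell RIPA extracts immunoblotted for phospho-p65 (S536) and total p65.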
Background: A western blot detects proteins with antibodies after separation by electrophoresis.

The target is the same in assay [4]. As to the kind of experiment: Inhibition of Ezh2 in LPS stimulated human A549 cells assessed as enhanced NF- kappa B activity. It is filed as cell-based. The essentials:
(§3)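 A549 cells carrying an NF-kB-responsive element/minimal TA promoter luciferase reporter, pretreated with GSK126 or vehicle. Stimulated with TNF-a for 3 h, or continuously with TNF-a or LPS over 16 h. Luminescence read on plate reader; two-way ANOVA; three independent experiments.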

For assay [5] the target is unchanged. The assay can be described thus: Inhibition of Ezh2 in human NCI-H1944 cells assessed as p65 phosphorylation by Immunoblot analysis. It is filed as cell-based. An outline of the steps:
as §2

The subject of assay [6] is NSCLC. As to the kind of experiment: Antitumor activity against KrasG12D/+ expressing mouse NSCLC cells xenografted in BALB/c nude mouse assessed as reduced tumor growth at 50 mg/kg, iv in the presence of BTZ/NM. It is filed as functional, organism-based. The essentials: as §1
Assay [7] has as its system NSCLC. The assay can be described thus: Upregulation of Cxcr4 gene in mouse NSCLC cells expressing KrasG12D/+. It is filed as functional, cell-based.
The test system of assay [8] is NSCLC. As to the kind of experiment: Anti-tumor activity against Kras G12D/+ expressing mouse NSCLC cells xenografted in BALB/c nude mouse assessed as decrease in frequency distribution of lesions at 50 mg/kg, iv for 30 days. The conditions noted are these: time 30.0 day. It is filed as functional, organism-based.
The target of assay [9] is Histone-lysine N-methyltransferase EZH2 (Mus musculus) (UniProt Q61188). As to the kind of experiment: In vivo inhibition of Ezh2 in BALB/c nude mouse expressing KrasG12D/+ assessed as Caspase-3 cleavage expression at 50 mg/kg, iv in the presence of BTZ/NM by Immunoblot analysis. It is filed as functional, organism-based. The essentials:
(§4)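 Mice with Kras G12D/+;Trp53-/- lung grafts given GSK126 or vehicle, randomized after 15 d to one maximum tolerated dose of BTZ and NM, and sacrificed 20 h later. Tumor lysates in RIPA with protease/phosphatase inhibitors, equal protein run on 4-12% Bis-Tris gels and immunoblotted with ECL detection for phospho-Akt, cleaved Parp1 and cleaved caspase-3.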

The target is the same in assay [10]. The assay can be described thus: In vivo inhibition of Ezh2 in BALB/c nude mouse xenografted with KrasG12D/+ expressing NSCLC cells (unknown origin) assessed as upregulation of H3K27me3 at 50 mg/kg, iv by IHC analysis. It is filed as functional, organism-based.
The target is the same in assay [11]. As to the kind of experiment: In vivo inhibition of Ezh2 in BALB/c nude mouse expressing KrasG12D/+ assessed as phospho-Akt expression at 50 mg/kg, iv in the presence of BTZ/NM by Immunoblot analysis. It is filed as functional, organism-based. An outline of the steps: as §4
The target is the same in assay [12]. As to the kind of experiment: In vivo inhibition of Ezh2 in BALB/c nude mouse expressing KrasG12D/+ assessed as Erk1/2 phosphorylation at 50 mg/kg, iv in the presence of BTZ/NM by IHC staining. It is filed as functional, organism-based. The essentials: (§5)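 Tumors from mice given daily GSK126/vehicle then alternating BTZ/NM, stained by IHC (n = 3 animals). Lung area divided into equal fields; ten fields per animal counted automatically for immunoreactive cells.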

The target is the same in assay [13]. The assay can be described thus: In vivo inhibition of Ezh2 in BALB/c nude mouse expressing Kras G12D/+ assessed as Erk1/2 expression level at 50 mg/kg, iv by immunoblotting analysis. It is filed as functional, organism-based.
The target is the same in assay [14]. As to the kind of experiment: In vivo inhibition of Ezh2 in BALB/c nude mouse expressing Kras G12D/+ assessed as reduction of Akt phosphorylation at 50 mg/kg, iv by immunoblotting analysis. It is filed as functional, organism-based. The essentials: as §4
Assay [15] shares this target. The assay can be described thus: In vivo inhibition of Ezh2 in BALB/c nude mouse expressing KrasG12D/+ assessed as increased survival rate at day 21 at 50 mg/kg, iv in the presence of BTZ/NM. It is filed as functional, organism-based. An outline of the steps:
as §1

Assay [16] has the same target. As to the kind of experiment: In vivo inhibition of Ezh2 in BALB/c nude mouse xenografted with KrasG12D/+ expressing NSCLC cells (unknown origin) assessed as upregulation of H3K27ac at 50 mg/kg, iv by IHC analysis. It is filed as functional, organism-based.
The test system of assay [17] is NSCLC. The assay can be described thus: Antitumor activity against Kras G12D/+ expressing mouse NSCLC cells xenografted in BALB/c nude mouse assessed as reduction in tumor burden at 50 mg/kg, iv for 30 days. The conditions noted are these: time 30.0 day. It is filed as functional, organism-based.
Assay [18] deals with Histone-lysine N-methyltransferase EZH2 (Mus musculus) (UniProt Q61188). As to the kind of experiment: In vivo inhibition of Ezh2 in BALB/c nude mouse xenografted with KrasG12D/+ expressing NSCLC cells (unknown origin) assessed as upregulation of H3K27ac at 50 mg/kg, iv by qRT-PCR analysis. It is filed as functional, organism-based. (Real-time PCR tracks product formation cycle by cycle.)

Assay [19] has the same target. As to the kind of experiment: In vivo inhibition of Ezh2 in BALB/c nude mouse expressing KrasG12D/+ assessed as Parp1 expression at 50 mg/kg, iv in the presence of BTZ/NM by Immunoblot analysis. It is filed as functional, organism-based. An outline of the steps: as §4
Assay [20] shares this target. The assay can be described thus: Inhibition of Ezh2 in mouse NSCLC cells co-cultured with Raw264.7 cells assessed as H3K27ac level by qRT-PCR analysis. It is filed as cell-based.
Assay [21] deals with NSCLC. As to the kind of experiment: Antitumor activity against Kras G12D/+ expressing mouse NSCLC cells xenografted in BALB/c nude mouse assessed as reduction in lung adenoma formation at 50 mg/kg, iv for 12 days by H&E staining analysis. It is filed as functional, organism-based. To be noted: time 12.0 day.
Assay [22] concerns the target Histone-lysine N-methyltransferase EZH2 (Homo sapiens) (UniProt Q15910). The assay can be described thus: Inhibition of Ezh2 in human A549 cells assessed as enhanced NF- kappa B activity. It is filed as cell-based. An outline of the steps: as §3
The test system of assay [23] is NSCLC. The assay can be described thus: Antiinflammatory activity in […] EZH2 inhibited mouse NSCLC cells xenografted in BALB/C mouse assessed as upregulation of TNF-alpha pathway at 50 mg/kg, iv for 10 days. It is filed as functional, organism-based. The conditions noted are these: time 10.0 day. The essentials:
(§6)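 Tail vein grafts of Kras G12D/+;Trp53-/- cells in nude mice, treated daily with 50 mg/kg GSK126 for 10 d (n = 4) or to humane endpoint (n = 3), or vehicle (n = 2). GFP+ tumor cells sorted by FACS, RNA-seq run, fold change taken over vehicle, and pathway activity inferred by PROGENy scoring.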

Assay [24] concerns the target Histone-lysine N-methyltransferase EZH2 (Homo sapiens) (UniProt Q15910). The assay can be described thus: Inhibition of Ezh2 in TNF-alpha stimulated human A549 cells assessed as enhanced NF- kappa B activity. It is filed as cell-based. An outline of the steps:
as §3

For assay [25] the target is unchanged. As to the kind of experiment: Inhibition of Ezh2 in human NCI-H2122 cells assessed as p65 phosphorylation by Immunoblot analysis. It is filed as cell-based. The essentials: as §2
Assay [26] deals with Histone-lysine N-methyltransferase EZH2 (Mus musculus) (UniProt Q61188). As to the kind of experiment: In vivo inhibition of Ezh2 in BALB/c nude mouse expressing Kras G12D/+ assessed as Erk1/2 expression level at 50 mg/kg, iv by IHC staining. It is filed as functional, organism-based. An outline of the steps:
as §5

The target is the same in assay [27]. As to the kind of experiment: In vivo inhibition of EZH2 in BALB/c nude mouse xenografted with Kras G12D/+ NSCLC cells (unknown origin) assessed as H3K27me3 level at 50 mg/kg, iv for 30 days by IHC analysis. It is filed as functional, organism-based. To be noted: time 30.0 day.
Assay [28] concerns NSCLC. The assay can be described thus: Antiinflammatory activity in […] EZH2 inhibited mouse NSCLC cells xenografted in BALB/C mouse assessed as upregulation of NF-kappaB pathway at 50 mg/kg, iv for 10 days. It is filed as functional, organism-based. To be noted: time 10.0 day. The essentials:
as §6

For assay [29], the target named is Histone-lysine N-methyltransferase EZH2 (Mus musculus) (UniProt Q61188). The assay can be described thus: In vivo inhibition of Ezh2 in BALB/c nude mouse expressing KrasG12D/+ assessed as cleaved Caspase-3 at 50 mg/kg, iv in the presence of BTZ/NM by IHC staining. It is filed as functional, organism-based. The essentials: as §5
Assay [30] deals with NSCLC. The assay can be described thus: Antitumor activity against KrasG12D/+ expressing mouse NSCLC cells xenografted in BALB/c nude mouse assessed as reduced cell proliferation at 50 mg/kg, iv in the presence of BTZ/NM. It is filed as functional, organism-based. The essentials:
as §5

Assay [31] has as its system NSCLC. As to the kind of experiment: Antiinflammatory activity in […] EZH2 inhibited mouse NSCLC cells xenografted in BALB/C mouse assessed as upregulation of JAK/STAT pathway at 50 mg/kg, iv for 10 days. It is filed as functional, organism-based. To be noted: time 10.0 day. An outline of the steps:
as §6

In assay [32] the test system is NSCLC. As to the kind of experiment: Anti-tumor activity against Ezh2i knockdown NSCLC cells (unknown origin) xenografted in BALB/c nude mouse assessed as increase in lifespan at 50 mg/kg, iv measured for 30 days. It is filed as functional, organism-based. To be noted: time 30.0 day.

Histone-lysine N-methyltransferase EZH2 (Homo sapiens), sequence (Q15910 whole entry, looked up): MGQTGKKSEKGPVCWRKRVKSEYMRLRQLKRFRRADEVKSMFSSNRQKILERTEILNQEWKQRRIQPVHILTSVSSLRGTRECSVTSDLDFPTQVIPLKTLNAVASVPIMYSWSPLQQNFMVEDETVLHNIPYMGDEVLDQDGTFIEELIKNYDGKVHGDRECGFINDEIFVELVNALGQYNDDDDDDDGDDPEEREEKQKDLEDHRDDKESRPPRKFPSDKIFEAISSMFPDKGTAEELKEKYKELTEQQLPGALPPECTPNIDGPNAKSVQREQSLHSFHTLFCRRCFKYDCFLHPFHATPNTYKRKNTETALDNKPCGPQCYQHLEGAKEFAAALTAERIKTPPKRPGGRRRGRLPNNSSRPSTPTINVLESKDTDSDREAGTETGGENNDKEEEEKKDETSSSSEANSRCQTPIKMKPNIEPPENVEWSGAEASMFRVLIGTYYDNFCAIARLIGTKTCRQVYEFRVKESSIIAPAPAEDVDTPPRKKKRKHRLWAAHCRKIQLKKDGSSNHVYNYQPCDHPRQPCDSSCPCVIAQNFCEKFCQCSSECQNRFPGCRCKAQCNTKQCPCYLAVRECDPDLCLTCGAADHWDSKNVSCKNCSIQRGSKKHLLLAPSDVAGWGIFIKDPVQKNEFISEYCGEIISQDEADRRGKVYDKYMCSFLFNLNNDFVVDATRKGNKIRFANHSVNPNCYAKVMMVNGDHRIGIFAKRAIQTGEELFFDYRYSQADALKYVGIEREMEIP
Histone-lysine N-methyltransferase EZH2 (Mus musculus), sequence (Q61188 whole entry): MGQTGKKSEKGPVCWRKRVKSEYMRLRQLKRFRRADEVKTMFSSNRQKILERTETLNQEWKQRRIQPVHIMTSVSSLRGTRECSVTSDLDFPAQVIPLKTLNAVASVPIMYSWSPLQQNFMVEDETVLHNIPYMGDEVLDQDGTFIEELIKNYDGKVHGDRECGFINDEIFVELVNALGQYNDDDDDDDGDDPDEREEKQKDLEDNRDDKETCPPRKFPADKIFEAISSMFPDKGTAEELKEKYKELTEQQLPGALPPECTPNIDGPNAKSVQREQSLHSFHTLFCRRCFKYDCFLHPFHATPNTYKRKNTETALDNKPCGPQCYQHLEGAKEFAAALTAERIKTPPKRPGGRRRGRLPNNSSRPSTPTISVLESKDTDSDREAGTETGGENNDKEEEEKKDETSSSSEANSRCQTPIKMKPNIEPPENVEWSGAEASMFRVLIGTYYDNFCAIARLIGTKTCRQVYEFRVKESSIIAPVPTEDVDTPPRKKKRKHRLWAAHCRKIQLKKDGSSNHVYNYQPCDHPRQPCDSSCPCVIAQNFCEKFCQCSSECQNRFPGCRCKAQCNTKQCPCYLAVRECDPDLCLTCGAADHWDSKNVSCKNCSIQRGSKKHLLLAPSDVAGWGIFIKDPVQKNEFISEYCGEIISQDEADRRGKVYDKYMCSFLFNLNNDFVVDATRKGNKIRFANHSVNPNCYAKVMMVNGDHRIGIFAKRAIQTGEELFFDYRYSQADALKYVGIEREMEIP

As for `CC(C)C[C@H](NC(=O)[C@H](Cc1ccccc1)NC(=O)c1cnccn1)B(O)O`, the result in the assay with NSCLC [1] was inactive.
As for `CC[C@H](C)n1cc(C)c2c(C(=O)NCc3c(C)cc(C)[nH]c3=O)cc(-c3ccc(N4CCNCC4)nc3)cc21`, the result in the assay with NSCLC [2], in the assay with NSCLC [6], in the assay with NSCLC [7], in the assay with NSCLC [8], in the assay with NSCLC [17] and in the assay with NSCLC [1] was Active. Also, the result in the assay with NSCLC [21], in the assay on NSCLC [23], with NSCLC [28], in the assay on NSCLC [30], in the assay with NSCLC [31] and with NSCLC [32] was Active. Moreover, the inhibition result in [3], in [4], in [5], in [9], in assay [10] and in assay [11] was “Active” in each case. The inhibition result in assay [12], in [13], in assay [14], in assay [15], in [16] and in [18] was “Active” each time. Besides, the inhibition entry in [19], in assay [20], in assay [22], in [24], in [25] and in assay [26] was “Active” in each case. Further, the inhibition entry in [27] and in [29] was “Active” throughout.
